Drawing on ChEMBL document CHEMBL2176901, “Pyrrolo[3,4-h]quinolinones a new class of photochemotherapeutic agents” (Bioorg Med Chem, 2011), this text covers IC50 for 16 compounds.

Holding throughout (type): functional, cell-based
The test system of test [1] is MCF7. The test can be described thus: Phototoxicity in 2.5 J/cm'2 UV-A irradiated human MCF7 cells after 72 hrs by MTT assay. Particulars: MCF7, light or radiation study. The procedure, abridged: (§1)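 HL-60 and Jurkat (8×10³/well, RPMI-1640) and MCF-7, LoVo, NCTC-2544 (5×10³/well; DMEM or Ham's F12) preincubated 18 h at 37 °C, 5% CO₂. Compound in DMSO diluted in HBSS pH 7.2, 30 min at 37 °C, then UV-A at 2.5 or 3.75 J/cm². Medium replaced, 72 h incubation, MTT read-out. IC50 as mean ± SEM of three experiments.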

The subject of test [2] is HL-60. The test can be described thus: Phototoxicity in 2.5 J/cm'2 UV-A irradiated human HL60 cells after 72 hrs by MTT assay. Particulars: HL-60, light or radiation study. The procedure, abridged: as §1
A general note: Tetrazolium assays rely on reduction of a dye to a coloured formazan, in cell work by metabolically active cells.

The subject of test [3] is LoVo. The test can be described thus: Phototoxicity in 2.5 J/cm'2 UV-A irradiated human LoVo cells after 72 hrs by MTT assay. Particulars: light or radiation study. In a few lines:
as §1

The test system of test [4] is HL-60. The test can be described thus: Phototoxicity in 3.75 J/cm'2 UV-A irradiated human HL60 cells after 72 hrs by MTT assay. Particulars: HL-60, light or radiation study. In a few lines: as §1
For test [5], the system named is Jurkat. The test can be described thus: Phototoxicity in 3.75 J/cm'2 UV-A irradiated human Jurkat cells after 72 hrs by MTT assay. Particulars: light or radiation study. The procedure, abridged: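 Jurkat cells (8 × 10³/well) in RPMI-1640 with 10% FBS, held 18 h at 37 °C, 5% CO2. Compound stock in DMSO was diluted in HBSS pH 7.2 and added for 30 min at 37 °C. Cells were UV-A irradiated (lamp mainly 365 nm, 4.0 mW/cm²), then returned to medium for 72 h. MTT readout. IC50 is the mean ± SEM of three experiences.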

Test [6] in a line: Phototoxicity in 3.75 J/cm'2 UV-A irradiated human NCTC-2544 cells after 72 hrs by MTT assay. Particulars: NCTC-2544, light or radiation study. The procedure, abridged: (§2)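 Seeded at 5 × 10³ cells/well with 10% FBS: MCF-7 and NCTC-2544 in DMEM, LoVo in Ham's F12. Pre-incubated 18 h at 37 °C, 5% CO2. Compound (DMSO stock diluted in HBSS pH 7.2) was applied for 30 min at 37 °C, then UV-A irradiation (mainly 365 nm, 4.0 mW/cm²). Medium was restored for 72 h before MTT. IC50 is the mean ± SEM of three experiences.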

In test [7] the test system is Jurkat. The test can be described thus: Phototoxicity in 2.5 J/cm'2 UV-A irradiated human Jurkat cells after 72 hrs by MTT assay. To be noted: light or radiation study. In a few lines:
as §1

Test [8] in a line: Phototoxicity in 2.5 J/cm'2 UV-A irradiated human NCTC-2544 cells after 72 hrs by MTT assay. Particulars: NCTC-2544, light or radiation study. The procedure, abridged: as §1
The test system of test [9] is MCF7. The test can be described thus: Phototoxicity in 3.75 J/cm'2 UV-A irradiated human MCF7 cells after 72 hrs by MTT assay. Particulars: MCF7, light or radiation study. In a few lines: as §2
Test [10] has as its system LoVo. The test can be described thus: Phototoxicity in 3.75 J/cm'2 UV-A irradiated human LoVo cells after 72 hrs by MTT assay. To be noted: light or radiation study. In a few lines:
as §2

In general, IC50 refers to the point on the concentration scale where inhibition reaches its midpoint. Consider `O=c1[nH]c2c(cc1S(=O)(=O)c1ccccc1)CCc1cn(Cc3ccccc3)cc1-2`, for which the half-inhibitory concentration (IC50) is greater than 20 µM in the test with MCF7 [1]; greater than 20 µM with HL-60 [2]; greater than 20 µM in the test on LoVo [3]; 14.5 µM in the test with HL-60 [4]; greater than 20 µM in the test with Jurkat [5]; greater than 20 µM in test [6]. The half-inhibitory concentration (IC50) (in the test with Jurkat [7]; in test [8]; in the test with MCF7 [9]; in the test on LoVo [10]) was greater than 20 µM throughout.

As for `Cc1c2c(c(C(=O)O)n1C)CCc1cc(S(=O)(=O)c3ccccc3)c(=O)[nH]c1-2`, the IC50 (in the test with MCF7 [1]; in the test on HL-60 [2]; with LoVo [3]; with HL-60 [4]; in the test on Jurkat [5]; in [6]) was greater than 20 µM each time. The IC50 (with Jurkat [7]; in [8]; with MCF7 [9]; in the test on LoVo [10]) was greater than 20 µM in each case.

As for `Cc1[nH]c(C(=O)O)c2c1-c1[nH]c(=O)c(S(=O)(=O)c3ccccc3)cc1CC2`, the IC50 (with MCF7 [1]; in the test on HL-60 [2]; with LoVo [3]; in the test with HL-60 [4]; in the test with Jurkat [5]; in [6]) was greater than 20 µM in each case. For the same compound, the IC50 (with Jurkat [7]; in test [8]; in the test on MCF7 [9]; in the test with LoVo [10]) was greater than 20 µM each time.

For `O=c1ccc2ccc3occc3c2o1` [ANGELICIN], the IC50 with LoVo [3] came out at 4 µM; in [6], 0.9 µM; in test [8], 4.2 µM; with LoVo [10], 1.1 µM.

With `CCOC(=O)c1c2c(c(C)n1C)-c1[nH]c(=O)c(S(=O)(=O)c3ccccc3)cc1CC2`, the IC50 in the test with MCF7 [1] was 10 µM; with HL-60 [2], 3.6 µM; in the test on LoVo [3], 7.9 µM; in the test on HL-60 [4], 1.8 µM; in the test with Jurkat [5], 1.4 µM; in [6] it was 6.2 µM. The concentration for half-maximal inhibition (IC50) amounted to 2 µM in the test with Jurkat [7], 10.1 µM in [8], 5.1 µM with MCF7 [9] and 4 µM in the test on LoVo [10].

For the compound `CCOC(=O)c1[nH]c(C)c2c1CCc1cc(S(=O)(=O)c3ccccc3)c(=O)n(C)c1-2`, the IC50 is greater than 20 µM in the test on MCF7 [1]; greater than 20 µM in the test on HL-60 [2]; greater than 20 µM in the test on LoVo [3]; 5.8 µM in the test with HL-60 [4]; 12.5 µM in the test with Jurkat [5]; greater than 20 µM in test [6]. Moreover, the half-maximal inhibitory concentration (IC50) in the test with Jurkat [7] is greater than 20 µM; in test [8], greater than 20 µM; in the test on MCF7 [9] it was greater than 20 µM; with LoVo [10] it was 13.2 µM.

Take `CCOC(=O)c1c2c(c(C)n1Cc1ccccc1)-c1c(cc(S(=O)(=O)c3ccccc3)c(=O)n1C)CC2`: the IC50 with MCF7 [1] was greater than 20 µM; in the test with HL-60 [2], 5.4 µM; in the test on LoVo [3], 12.1 µM; with HL-60 [4], 2.6 µM; in the test with Jurkat [5], 1.3 µM; in test [6] it was 14.3 µM. Moreover, the concentration for half-maximal inhibition (IC50) in the test with Jurkat [7] was 2.9 µM; in test [8], greater than 20 µM; with MCF7 [9] it was 14.4 µM; in the test on LoVo [10], 8.7 µM.

In the case of `Cn1c2c(cc(S(=O)(=O)c3ccccc3)c1=O)CCc1cn(-c3ccccc3)cc1-2`, the half-inhibitory concentration (IC50) (in the test with MCF7 [1]; with HL-60 [2]; in the test with LoVo [3]; with HL-60 [4]; with Jurkat [5]; in test [6]) was greater than 20 µM each time. Also, the IC50 (in the test on Jurkat [7]; in [8]; in the test on MCF7 [9]; in the test with LoVo [10]) was greater than 20 µM throughout.

For the compound `CCOC(=O)c1[nH]c(C)c2c1CCc1cc(S(=O)(=O)c3ccccc3)c(=O)[nH]c1-2`, the IC50 in the test on MCF7 [1] is greater than 20 µM; with HL-60 [2] it was 13.7 µM; in the test with LoVo [3] it was 17.5 µM; with HL-60 [4], 9.1 µM; with Jurkat [5] it was 10 µM; in test [6] it was 15 µM. Moreover, the IC50 with Jurkat [7] was 18 µM; in test [8] it was greater than 20 µM; in the test with MCF7 [9], greater than 20 µM; in the test on LoVo [10] it was 13.6 µM.

Turning to `Cc1c2c(c(C(=O)O)n1Cc1ccccc1)CCc1cc(S(=O)(=O)c3ccccc3)c(=O)[nH]c1-2`, the IC50 (with MCF7 [1]; with HL-60 [2]; with LoVo [3]; with HL-60 [4]; in the test with Jurkat [5]; in test [6]) was greater than 20 µM each time. Moreover, the IC50 (with Jurkat [7]; in test [8]; in the test on MCF7 [9]; in the test on LoVo [10]) was greater than 20 µM in each case.

On to `Cc1c2c(cn1C)CCc1cc(S(=O)(=O)c3ccccc3)c(=O)[nH]c1-2`, for which the IC50 (with MCF7 [1]; with HL-60 [2]; with LoVo [3]; in the test with HL-60 [4]; in the test on Jurkat [5]; in [6]) was greater than 20 µM in each case. Also, the IC50 (with Jurkat [7]; in [8]; in the test on MCF7 [9]; in the test on LoVo [10]) was greater than 20 µM in each case.

Regarding `COc1nc2c(cc1S(=O)(=O)c1ccccc1)CCc1cn(Cc3ccccc3)cc1-2`, the IC50 was 10 µM with MCF7 [1]; 8.3 µM in the test on HL-60 [2]; 9.9 µM with LoVo [3]; 7.3 µM in the test with HL-60 [4]; 6.3 µM with Jurkat [5]; 9.6 µM in test [6]. The IC50 in the test on Jurkat [7] came out at 8.5 µM; in [8], 15.3 µM; in the test on MCF7 [9], 7.5 µM; in the test on LoVo [10], 8.7 µM.

Take `Cn1c2c(cc(S(=O)(=O)c3ccccc3)c1=O)CCc1cn(Cc3ccccc3)cc1-2`: the concentration for half-maximal inhibition (IC50) was 6.6 µM with MCF7 [1]; 4.4 µM in the test on HL-60 [2]; 3.9 µM with LoVo [3]; 2.8 µM with HL-60 [4]; 2.5 µM in the test with Jurkat [5]; 5.8 µM in test [6]. Further, the IC50 came to 3.6 µM in the test with Jurkat [7], 8.2 µM in test [8], 3.7 µM in the test on MCF7 [9] and 2.8 µM in the test with LoVo [10].

Turning to `Cn1cc2c(c1)-c1[nH]c(=O)c(S(=O)(=O)c3ccccc3)cc1CC2`, the IC50 in the test on MCF7 [1] was greater than 20 µM; with HL-60 [2], greater than 20 µM; with LoVo [3] it was greater than 20 µM; in the test on HL-60 [4], 5.6 µM; in the test on Jurkat [5], greater than 20 µM; in test [6], greater than 20 µM. Further, the IC50 (in the test on Jurkat [7]; in test [8]; in the test on MCF7 [9]; in the test with LoVo [10]) was greater than 20 µM each time.

As for `O=c1[nH]c2c(cc1S(=O)(=O)c1ccccc1)CCc1cn(-c3ccccc3)cc1-2`, the IC50 with MCF7 [1] is greater than 20 µM; in the test with HL-60 [2], 12.2 µM; in the test with LoVo [3], greater than 20 µM; with HL-60 [4], 8 µM; in the test with Jurkat [5], 7.4 µM; in test [6], greater than 20 µM. Further, the half-inhibitory concentration (IC50) (in the test on Jurkat [7]; in test [8]; in the test on MCF7 [9]; with LoVo [10]) was greater than 20 µM each time.

`Cn1cc2c(c1)-c1c(cc(S(=O)(=O)c3ccccc3)c(=O)n1C)CC2`: the IC50 (in the test on MCF7 [1]; in the test with HL-60 [2]; in the test with LoVo [3]; in the test with HL-60 [4]; with Jurkat [5]; in [6]) was greater than 20 µM throughout. The IC50 (with Jurkat [7]; in test [8]; with MCF7 [9]; in the test on LoVo [10]) was greater than 20 µM each time.
